Assay results published in ChEMBL document CHEMBL1129536, “Nucleoside analogs. 14. The synthesis of antitumor activity in mice of molecular combinations of 5-fluorouracil and N-(2-Chloroethyl)-N-nitrosourea moieties separated by a three-carbon chain” (1996).

Experiments:
MAC13 [1] = assay: Antitumor effect against MAC13 Tumors was determined by the percent of mean weight of treated tumors to mean weight of control tumors by arachis oil at dose 150 mg/kg; format: functional, Mus musculus
Method in brief: (§1)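 MAC 13 tumors were grown in mice. Two days after transplantation, at about 2 mm³, mice were allocated by restricted randomization. Compounds were made up fresh and given ip at 0.1 mL/10 g body weight. Tumor weight was measured 21 days later, and T/C % was the mean treated tumor weight over the mean control weight; deaths among treated mice were recorded.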

Mus musculus [2] = assay: Antitumor effect against Colon 38 Adenocarcinoma was determined by the percent of median tumor volume of treated animals to median tumor volume of control animals by saline at dose 100 mg/kg; format: functional
Method in brief: (§2)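 Colon 38 adenocarcinoma, serially maintained in C57Bl/6 mice, was implanted as 3 mm × 3 mm fragments sc in B6D2F1 mice (19-22 g) on day 0. Compounds were made fresh on the day of injection, either dissolved in saline (0.9% NaCl) or suspended in saline with Tween 80 […], and given ip. T/C was the median tumor volume of treated over untreated controls; T/C <42% counted as activity.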

MAC15A [3] = assay: Antitumor effect against MAC15A Tumors was determined by the percent of median survival times of treated animals to median survival times of control animals by arachis oil at dose 100 mg/kg; details: Mus musculus
MAC13 [4] = assay: Antitumor effect against MAC13 Tumors was determined by no. deaths/treated of mice by arachis oil at dose 150 mg/kg; no of deaths/treated 0/5; format: functional, Mus musculus
MAC13 [5] = assay: Antitumor effect against MAC13 Tumors was determined by no. deaths/treated of mice by 10% DMSO/arachis oil at dose 100 mg/kg; no of deaths/treated 0/5; format: functional, Mus musculus
MAC15A [6] = assay: Antitumor effect against MAC15A Tumors was determined by the percent of median survival times of treated animals to median survival times of control animals by 10% DMSO/arachis oil at dose 100 mg/kg; details: Mus musculus
MAC13 [7] = assay: Antitumor effect against MAC13 Tumors was determined by the percent of mean weight of treated tumors to mean weight of control tumors by 10% DMSO/arachis oil at dose 100 mg/kg; format: functional, Mus musculus; method in brief: as §1
Mus musculus [8] = assay: Antitumor effect against Colon 38 Adenocarcinoma was determined by the percent of median tumor volume of treated animals to median tumor volume of control animals by saline/Tween 80(9/1) at dose 50 mg/kg; format: functional; method in brief: as §2
MAC13 [9] = assay: Antitumor effect against MAC13 Tumors was determined by no. deaths/treated of mice by arachis oil at dose 100 mg/kg; no of deaths/treated 0/5; format: functional, Mus musculus
MAC13 [10] = assay: Antitumor effect against MAC13 Tumors was determined by the percent of mean weight of treated tumors to mean weight of control tumors by arachis oil at dose 100 mg/kg; format: functional, Mus musculus; method in brief: as §1
MAC13 [11] = assay: Antitumor effect against MAC13 Tumors was determined by no. deaths/treated of mice by arachis oil at dose 135 mg/kg; no of deaths/treated 0/5; format: functional, Mus musculus
MAC15A [12] = assay: Antitumor effect against MAC15A Tumors was determined by the percent of median survival times of treated animals to median survival times of control animals by arachis oil at dose 90 mg/kg; details: Mus musculus
[13] = Antitumor effect against MCa Mammary Carcinoma was determined by the percent of median survival times of treated animals to median survival times of control animals by 10%DMSO/water at dose 80 mg/kg; format: functional, Mus musculus
MAC13 [14] = assay: Antitumor effect against MAC13 Tumors was determined by the percent of mean weight of treated tumors to mean weight of control tumors by arachis oil at dose 135 mg/kg; format: functional, Mus musculus; method in brief: as §1
MAC13 [15] = assay: Antitumor effect against MAC13 Tumors was determined by no. deaths/treated of mice by arachis oil at dose 200 mg/kg; no of deaths/treated 0/5; format: functional, Mus musculus
MAC13 [16] = assay: Antitumor effect against MAC13 Tumors was determined by the percent of mean weight of treated tumors to mean weight of control tumors by arachis oil at dose 200 mg/kg; format: functional, Mus musculus; method in brief: as §1
MAC15A [17] = assay: Antitumor effect against MAC15A Tumors was determined by the percent of median survival times of treated animals to median survival times of control animals by arachis oil at dose 300 mg/kg; details: Mus musculus
Mus musculus [18] = assay: Antitumor effect against Colon 38 Adenocarcinoma was determined by the percent of median tumor volume of treated animals to median tumor volume of control animals by saline/Tween 80(9/1) at dose 100 mg/kg; format: functional; method in brief: as §2
[19] = Antitumor effect against MCa Mammary Carcinoma was determined by the percent of median survival times of treated animals to median survival times of control animals by 10%DMSO/water at dose 60 mg/kg; format: functional, Mus musculus
MAC13 [20] = assay: Antitumor effect against MAC13 Tumors was determined by no. deaths/treated of mice by arachis oil at dose 31.25 mg/kg; no of deaths/treated 0/10; format: functional, Mus musculus
MAC13 [21] = assay: Antitumor effect against MAC13 Tumors was determined by the percent of mean weight of treated tumors to mean weight of control tumors by arachis oil at dose 31.25 mg/kg; format: functional, Mus musculus
MAC15A [22] = assay: Antitumor effect against MAC15A Tumors was determined by the percent of median survival times of treated animals to median survival times of control animals by arachis oil at dose 62.5 mg/kg; details: Mus musculus
Mus musculus [23] = assay: Antitumor effect against Colon 38 Adenocarcinoma was determined by the percent of median tumor volume of treated animals to median tumor volume of control animals by saline/Tween 80(9/1)at dose 100 mg/kg; format: functional; method in brief: as §2
MAC15A [24] = assay: Antitumor effect against MAC15A Tumors was determined by the percent of median survival times of treated animals to median survival times of control animals by 10% DMSO/arachis oil at dose 200 mg/kg; details: Mus musculus
Mus musculus [25] = assay: Antitumor effect against Colon 38 Adenocarcinoma was determined by the percent of median tumor volume of treated animals to median tumor volume of control animals by saline at dose 50 mg/kg; format: functional
MAC13 [26] = assay: Antitumor effect against MAC13 Tumors was determined by no. deaths/treated of mice by arachis oil at dose 50 mg/kg; no of deaths/treated 0/5; format: functional, Mus musculus
MAC13 [27] = assay: Antitumor effect against MAC13 Tumors was determined by the percent of mean weight of treated tumors to mean weight of control tumors by arachis oil at dose 50 mg/kg; format: functional, Mus musculus
MAC13 [28] = assay: Antitumor effect against MAC13 Tumors was determined by the percent of mean weight of treated tumors to mean weight of control tumors by 10% ethanol/arachis oil at dose 20 mg/kg; format: functional, Mus musculus; method in brief: as §1
MAC13 [29] = assay: Antitumor effect against MAC13 Tumors was determined by no. deaths/treated of mice by 10% ethanol/arachis oil at dose 20 mg/kg; no of deaths/treated 0/5; format: functional, Mus musculus
MAC15A [30] = assay: Antitumor effect against MAC15A Tumors was determined by the percent of median survival times of treated animals to median survival times of control animals by saline at dose 20 mg/kg; details: Mus musculus
[31] = Antitumor effect against MCa Mammary Carcinoma was determined by the percent of median survival times of treated animals to median survival times of control animals by 10%DMSO/water at dose 100 mg/kg; format: functional, Mus musculus
MAC15A [32] = assay: Antitumor effect against MAC15A Tumors was determined by the percent of median survival times of treated animals to median survival times of control animals by arachis oil at dose 50 mg/kg; details: Mus musculus
MAC13 [33] = assay: Antitumor effect against MAC13 Tumors was determined by the percent of mean weight of treated tumors to mean weight of control tumors by 10% ethanol/arachis oilat dose 100 mg/kg; format: functional, Mus musculus; method in brief: as §1
MAC15A [34] = assay: Antitumor effect against MAC15A Tumors was determined by the percent of median survival times of treated animals to median survival times of control animals by 10% ethanol/arachis oil at dose 100 mg/kg; details: Mus musculus
[35] = Antitumor effect against MCa Mammary Carcinoma was determined by the percent of median survival times of treated animals to median survival times of control animals by 10%DMSO/water at dose 150 mg/kg; format: functional, Mus musculus
MAC13 [36] = assay: Antitumor effect against MAC13 Tumors was determined by no. deaths/treated of mice by 10% ethanol/arachis oil at dose 100 mg/kg; no of deaths/treated 0/5; format: functional, Mus musculus
MAC15A [37] = assay: Antitumor effect against MAC15A Tumors was determined by the percent of median survival times of treated animals to median survival times of control animals by arachis oil at dose 200 mg/kg; details: Mus musculus
MAC13 [38] = assay: Antitumor effect against MAC13 Tumors was determined by no. deaths/treated of mice by arachis oil at dose 200 mg/kg; no of deaths/treated 0/10; format: functional, Mus musculus

## COC(CCNC(=O)N(CCCl)N=O)n1cc(F)c(=O)[nH]c1=O (stereo not given)
MAC13 [1]
  T/C: 0.8%
Mus musculus [2]
  T/C: 47%
MAC15A [3]
  T/C: 233%
MAC13 [4]
  No. deaths/treated: 0

## COC(CCNC(=O)N(CCCl)N=O)n1c(=O)cc[nH]c1=O (stereo not given)
MAC13 [5]
  No. deaths/treated: 0
MAC15A [6]
  T/C: 200%
MAC13 [7]
  T/C: 43%

## O=NN(CCCl)C(=O)NCCOC(CCO)n1cc(F)c(=O)[nH]c1=O (stereo not given)
Mus musculus [8]
  T/C: 68%
MAC13 [9]
  No. deaths/treated: 0
MAC15A [3]
  T/C: 136%
MAC13 [10]
  T/C: 27%

## CSC(CCNC(=O)N(CCCl)N=O)n1cc(F)c(=O)[nH]c1=O (stereo not given)
MAC13 [11]
  No. deaths/treated: 0
MAC15A [12]
  T/C: 200%
[13]
  T/C: 195%
Mus musculus [2]
  T/C: 63%
MAC13 [14]
  T/C: 0%

## CC(C)(C)OC(CCNC(=O)N(CCCl)N=O)n1cc(F)c(=O)[nH]c1=O (stereo not given)
MAC13 [15]
  No. deaths/treated: 0
MAC13 [16]
  T/C: 1%
MAC15A [17]
  T/C: 280%
Mus musculus [18]
  T/C: 42%

## CSC(CNC(=O)N(CCCl)N=O)n1cc(F)c(=O)[nH]c1=O (stereo not given)
[19]
  T/C: 189%
MAC13 [20]
  No. deaths/treated: 0
MAC13 [21]
  T/C: 122%
Mus musculus [2]
  T/C: 0%
MAC15A [22]
  T/C: 156%

## O=NN(CCCl)C(=O)NCCC(SCC(=O)O)n1cc(F)c(=O)[nH]c1=O (stereo not given)
MAC13 [15]
  No. deaths/treated: 0
Mus musculus [23]
  T/C: 0%
MAC15A [24]
  T/C: 275%
MAC13 [16]
  T/C: 31%

## COC(CNC(=O)N(CCCl)N=O)n1c(=O)[nH]cc(F)c1=O (stereo not given)
Mus musculus [25]
  T/C: 17%
MAC15A [3]
  T/C: >850%
MAC13 [26]
  No. deaths/treated: 0
MAC13 [27]
  T/C: 11%

## CC1CCC(NC(=O)N(CCCl)N=O)CC1 (stereo not given) [SEMUSTINE]
MAC13 [28]
  T/C: 8%
MAC13 [29]
  No. deaths/treated: 0
MAC15A [30]
  T/C: 154%

## COC(CNC(=O)N(CCCl)N=O)n1cc(F)c(=O)[nH]c1=O (stereo not given)
[31]
  T/C: 311%
Mus musculus [2]
  T/C: 38%
MAC15A [32]
  T/C: 200%
MAC13 [26]
  No. deaths/treated: 0
MAC13 [27]
  T/C: 7%

## COC(CCNC(=O)N(CCCl)N=O)n1c(=O)[nH]cc(F)c1=O (stereo not given)
MAC13 [5]
  No. deaths/treated: 0
MAC15A [6]
  T/C: 360%
MAC13 [7]
  T/C: 1%

## O=NN(CCCl)C(=O)NCCC(n1cc(F)c(=O)[nH]c1=O)n1c(=O)[nH]cc(F)c1=O (stereo not given)
MAC13 [5]
  No. deaths/treated: 0
MAC15A [6]
  T/C: 182%
MAC13 [7]
  T/C: 87%

## O=NN(CCCl)C(=O)NCCC(OCCO)n1cc(F)c(=O)[nH]c1=O (stereo not given)
MAC13 [33]
  T/C: 23%
MAC15A [34]
  T/C: 233%
[35]
  T/C: 168%
MAC13 [36]
  No. deaths/treated: 0

## O=NN(CCCl)C(=O)NCCOC(CCNC(=O)c1ccccc1C(=O)O)n1cc(F)c(=O)[nH]c1=O (stereo not given)
MAC15A [37]
  T/C: 148%
[31]
  T/C: 121%
MAC13 [38]
  No. deaths/treated: 0
MAC13 [16]
  T/C: 103%
